Source: ChEMBL document CHEMBL1154714, “Design and synthesis of novel P2 substituents in diol-based HIV protease inhibitors” (Eur J Med Chem, 2010)

How the values were obtained:
[1] = test system: Human immunodeficiency virus 1; test: Ratio of EC50 for HIV1 3B bearing protease with M46I, V82F and I84V mutation to EC50 for HIV1 3B bearing wild type protease; type: functional
Summary of the method: (§1)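 HIV IIIb resistant variant (M46I, V82F, I84V) obtained after 20 passages in MT4 cells under rising ritonavir. MT4 cells (2×10⁴/well) received 5-fold serial compound dilutions together with 20–50 TCID of wild-type or mutant IIIb. After 5 days, cytopathic effect was read as viability by XTT. EC50 was taken from dose-response curves of percent cytoprotection.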

[2] = test system: Human immunodeficiency virus 1; test: Antiviral activity against HIV1 3B bearing wild type protease infected in human MT4 cells assessed as inhibition of virus-induced cytopathic effect after 5 days by XTT assay; type: functional, organism-based; conditions: Human immunodeficiency virus 1, 3B, MT4, 120 h
Summary of the method: (§2)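 MT-4 cells (2 ×10⁴ cells/well) got 5-fold serial compound dilutions together with 20–50 TCID of HIV IIIb. The virus was wild type, or an M46I/V82F/I84V mutant isolated after 20 passages of IIIb in MT4 cells under increasing ritonavir. Cell viability was read with XTT after five days. EC₅₀ came from dose–response curves of percent cytoprotection.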

[3] = molecular target: T1, Protease (Human immunodeficiency virus 1, UniProt Q9YQ12); test: Inhibition of HIV1 recombinant protease by fluorometric assay
T1 sequence (Q9YQ12 whole entry): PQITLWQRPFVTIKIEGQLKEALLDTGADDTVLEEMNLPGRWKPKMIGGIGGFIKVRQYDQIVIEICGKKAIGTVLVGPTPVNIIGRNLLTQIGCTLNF
Summary of the method: (§3)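 HIV-1 protease was cloned and expressed heterologously in E. coli. K_i values were determined in a fluorometric assay.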

[4] = test system: Human immunodeficiency virus 1; test: Antiviral activity against HIV1 3B bearing protease with M46I, V82F and I84V mutation infected in human MT4 cells assessed as inhibition of virus-induced cytopathic effect after 5 days by XTT assay; type: functional, organism-based; conditions: Human immunodeficiency virus 1, 3B, MT4, 120 h; summary of the method: as §1
[5] = Apparent permeability across human Caco-2 cell membrane; type: ADME, cell-based
[6] = molecular target: T1, Protease; test: Inhibition of HIV1 protease; summary of the method: as §3
[7] = test system: Human immunodeficiency virus 1; test: Antiviral activity against HIV1; type: functional, organism-based; summary of the method: as §2

Structure (SMILES)	Ratio EC50 [1]	EC50 [2] [µM]	Ki [3] [µM]	EC50 [4] [µM]	Papp [5] [×10⁻⁶ cm/s]	Ki [6] [µM]	EC50 [7] [µM]
CNC(=O)[C@@H](NC(=O)[C@H](OCc1ccccc1)[C@H](O)[C@@H](O)[C@@H](OCc1ccccc1)C(=O)N[C@H]1c2ccccc2C[C@H]1O)C(C)COC (single isomer, unassigned; 4d)	> 2	3.5	0.018	> 10			
CNC(=O)[C@@H](NC(=O)[C@H](OCc1ccccc1)[C@H](O)[C@@H](O)[C@@H](OCc1ccccc1)C(=O)N[C@H]1c2ccccc2C[C@H]1O)C(C)COC (single isomer, unassigned; 4e)	4	0.33	0.0007	1.3			
COCCNC(=O)[C@@H](NC(=O)[C@H](OCc1ccccc1)[C@H](O)[C@@H](O)[C@@H](OCc1ccccc1)C(=O)N[C@H]1c2ccccc2C[C@H]1O)C(C)C	5	0.25	0.0023	1.2			
CNC(=O)[C@@H](NC(=O)[C@H](OCc1ccccc1)[C@H](O)[C@@H](O)[C@@H](OCc1ccccc1)C(=O)N[C@H]1c2ccccc2C[C@H]1O)C1COC1	> 1.6	5.4	0.01	> 10			
CC(C)[C@H](NC(=O)[C@H](OCc1ccccc1)[C@H](O)[C@@H](O)[C@@H](OCc1ccccc1)C(=O)N[C@H]1c2ccccc2C[C@H]1O)C(=O)NCCF	3	0.17	0.001	0.44	1.6		
CNC(=O)[C@H](NC(=O)[C@H](OCc1ccccc1)[C@H](O)[C@@H](O)[C@@H](OCc1ccccc1)C(=O)N[C@H]1c2ccccc2C[C@H]1O)C1COC1		> 10	0.099	> 10			
CNC(=O)[C@H](CCOC)NC(=O)[C@H](OCc1ccccc1)[C@H](O)[C@@H](O)[C@@H](OCc1ccccc1)C(=O)N[C@H]1c2ccccc2C[C@H]1O	3	1.8	0.01	6.9			
O=C(N[C@H]1c2ccccc2C[C@H]1O)[C@H](OCc1ccccc1)[C@H](O)[C@@H](O)[C@@H](OCc1ccccc1)C(=O)N[C@H]1c2ccccc2C[C@H]1O						0.0006	0.1
CC(C)[C@H](NC(=O)[C@H](OCc1ccccc1)[C@H](O)[C@@H](O)[C@@H](OCc1ccccc1)C(=O)N[C@H]1c2ccccc2C[C@H]1O)C(=O)NCC(F)(F)F	5	0.15	0.0019	0.92	2.9		
CNC(=O)[C@@H](NC(=O)[C@H](OCc1ccccc1)[C@H](O)[C@@H](O)[C@@H](OCc1ccccc1)C(=O)N[C@H]1c2ccccc2C[C@H]1O)C(C)C	9	0.14	0.0002	1.2	1.4	0.0002	0.14
